Data on seven molecules can be found in ChEMBL document CHEMBL1129511 (J Med Chem, 1996).

For one data set, the system named is LoVo. Kind of data set: Inhibitory concentration was evaluated against colorectal tumar cell line LoVo. It is filed as functional, cell-based. The note with it: Homo sapiens. An outline of the steps:
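Cells were exposed to compound in microtitre plates for 1 h, washed, then grown a further 3 days at 37 °C. They were fixed with TCA, and adherent cellular protein was measured by SRB staining. IC50 is the concentration giving 50% growth inhibition.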

In data set [1] the test system is Bacteria. Kind of data set: Michaelis-Menten constant for bacterial Carboxypeptidase. An outline of the steps:
(§1)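 CPG2 kinetics adapted from the methotrexate CPG2 method. Prodrug and drug spectra were scanned from 200 to 350 nm, and the wavelength of maximal absorbance difference from glutamate release was chosen. Initial rates of prodrug conversion were measured at 1-100 µM prodrug with 0.05-1 Unit CPG2 to give Km and Vmax. kcat was Vmax divided by the amount of CPG2.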

Data set [2] is described as follows: Half life period was reported. The class given is ADME.
Data set [3] deals with Bacteria. In words: Catalytic rate constant for bacterial Carboxypeptidase. An outline of the steps: as §1

Some results are limits rather than exact numbers.

As to `CS(=O)(=O)OCCN(CCCl)c1ccc(C(=O)O)cc1`, half-maximal inhibition in the data set with LoVo (IC50) required 80 µM.
Regarding `O=C(O)CC[C@H](NC(=O)Nc1ccc(N(CCCl)CCCl)cc1)C(=O)O`, in the data set with Bacteria [1], the Michaelis constant (Km) came to 3 µM. Also, the IC50 with LoVo was 200 µM. In data set [2], this molecule registered a half-life of 16.9 min. Also, the k cat in the data set on Bacteria [3] is 7.5 s⁻¹.
As to `CS(=O)(=O)OCCN(CCCl)c1ccc(C(=O)N[C@@H](CCC(=O)O)C(=O)O)cc1`, the Km in the data set with Bacteria [1] was found to be 3.4 µM. For the same molecule, the half-maximal inhibitory concentration (IC50) in the data set with LoVo was > 500 µM. Moreover, the half-life in data set [2] was determined as 46 min. The same molecule yielded a k cat with Bacteria [3] of 583 s⁻¹.
On the same counts, the results for `O=C(O)CC[C@H](NC(=O)Oc1ccc(N(CCCl)CCCl)cc1)C(=O)O` are 1 µM, 200 µM, 31 min and 49 s⁻¹.
For `O=C(O)CC[C@H](NC(=O)c1ccc(N(CCCl)CCCl)cc1)C(=O)O`, in that order: 3.4 µM, > 500 µM, 660 min and 700 s⁻¹.
For `O=C(O)CC[C@H](NC(=O)Sc1ccc(N(CCCl)CCCl)cc1)C(=O)O`, the Km in the data set on Bacteria [1] was found to be 50 µM. In the data set on LoVo, half-maximal inhibition (IC50) required 100 µM. The molecule further came in with a half-life in data set [2] of 32.2 min. The same molecule came in with a k cat in the data set with Bacteria [3] of 4 s⁻¹.
`O=C(O)CC[C@H](NC(=O)Cc1ccc(N(CCCl)CCCl)cc1)C(=O)O`: in the data set on Bacteria [1], the Km was 16 µM. The IC50 in the data set on LoVo is > 500 µM. Also, in data set [2], the half-life worked out at 33 min. In the data set with Bacteria [3], this molecule showed a k cat of 15 s⁻¹.
